Data reported in paper PMC4174992 (The Journal of Physical Chemistry. B, 2014).
Read-outs that look alike come from different tables or passages of the source.

What was measured:
[1] = system: embryonic rat hippocampal neurons; settings: Busciglio and co-workers; cited from earlier work
Atomic force microscopy = type: physicochemical
Summary of the method: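 Samples were N-acetyl/C-amide peptides at 200 μM in water, with no buffer, to slow aggregation and limit charge screening. Peptide stocks were made in filtered deionized water, flash-frozen and kept at −80 °C. AFM height images were taken at 1 Hz with 512 × 512 points, fibrils masked and first-order flattened. Each fibril or granular-aggregate height and length is the mean of 20 measurements.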

[2] = Ion-mobility mass spectrometry; type: physicochemical; settings: IM-MS, 200 μM in water
[3] = cited from earlier work

**Q.** Which “result compared with Aβ(25–35) effect on neurons” value [1] does the source give for Aβ(1–40): full length Aβ isoform here?
**A.** Its value is “similar”.

**Q.** For “Ac-Aβ(25–35)-NH2: amphipathic amyloid-β fragment containing the hydrophobic hexapeptide GAIIGL (Ac-GSNKGAIIGLM-NH2; UniProt P05067 696-706, looked up, fragment)”, which “aggregates observed by AFM (1 week)” value (Atomic force microscopy; 1 week incubated, 200 μM in water, mixture at 1:1) is on record?
**A.** Its value is “abundant fibrillar aggregates”.

**Q.** What about the “time to fibrillar aggregates” value (Atomic force microscopy; fresh peptide, in water) of the same substance?
**A.** The value was “within an hour”.

**Q.** What about the largest oligomers observed ([2]; heteroligomers from 1:1 mixture) of the same substance?
**A.** The largest oligomers observed was “hexamers and nonamers”.

**Q.** And the “onset of cross-section deviation from isotropic oligomer model” value ([2]; indicates extended oligomers)?
**A.** Its value is “starting at the trimer stage”.

**Q.** Which “aggregation strength (class 6 steric zipper)” value (“aggregation strength” below) ([3]; PDB 4OLR / 4ONK) does the source give for YVVFV here?
**A.** Its value is “weakly aggregating”.

**Q.** With YVVFL as the substance, how does the “aggregation strength” value ([3]; PDB 4OLR / 4ONK) read?
**A.** Its value is “weakly aggregating”.

**Q.** Which “aggregation strength” value ([3]; PDB ID 3FTH) does the source give for NFLVHSS here?
**A.** The value was “weakly aggregating”.
